In ChEMBL document CHEMBL4041463, “Pyrazolo[1,5-a]pyridine-3-carboxamide hybrids: Design, synthesis and evaluation of anti-tubercular activity” (Eur J Med Chem, 2017):
In brackets after ≈: the same amount, converted by molar mass.

System: Mycobacterium tuberculosis
Assay: Antitubercular activity against Mycobacterium tuberculosis H37Rv measured on day 7 post dose by microplate alamar blue assay
Assay type: functional
Settings: 168 h
Outline: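 MABA against H37Rv in 7H12 medium, two-fold dilutions, final 0.05–5 or 0.004–1 µg/mL (DMSO stocks 5 or 2 mg/mL). Inoculum 2×10⁵ cfu/mL, 37 °C. On day 7, Tween 80 and Alamar Blue added; fluorescence (ex 530/em 590) read after 16–24 h. MIC = interpolated lowest concentration giving ≥90% fluorescence reduction versus bacteria-only controls. INH and RIF as controls.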

SMILES | MIC90
CCc1nn2ccc(Cl)cc2c1C(=O)NCc1ccc(-c2ccc(OC(F)(F)F)cc2)nc1 | 0.2 µg/mL (≈ 0.421 µM)
CCc1nn2ccc(Cl)cc2c1C(=O)NCC1CCN(CC23CC4CC(CC(C4)C2)C3)CC1 | > 1 µg/mL
Cc1ccn2nc(C)c(C(=O)NCc3ccc(N4CCC(Oc5ccc(OC(F)(F)F)cc5)CC4)cc3)c2c1 | 0.006 µg/mL (≈ 0.0111 µM)
CCc1nn2ccc(Cl)cc2c1C(=O)NC/C=C(\C)CCC=C(C)C | 0.17 µg/mL (≈ 0.472 µM)
Cc1ccn2nc(C)c(C(=O)NCc3ccc(OC(F)(F)F)cc3)c2c1 | 0.91 µg/mL (≈ 2.5 µM)
NNC(=O)c1ccncc1 [ISONIAZID] | 0.1 µg/mL (≈ 0.729 µM)
CO[C@H]1/C=C/O[C@@]2(C)Oc3c(C)c(O)c4c(O)c(c(/C=N/N5CCN(C)CC5)c(O)c4c3C2=O)NC(=O)/C(C)=C\C=C\[C@H](C)[C@H](O)[C@@H](C)[C@@H](O)[C@@H](C)[C@H](OC(C)=O)[C@@H]1C [RIFAMPIN] | 0.003 µg/mL (≈ 0.00365 µM)
